Results reported in ChEMBL document CHEMBL5696442, “Discovery of type II inhibitors of TGFβ-activated kinase 1 (TAK1) and mitogen-activated protein kinase kinase kinase kinase 2 (MAP4K2)” (J Med Chem, 2015).

Tests used:
Format in all cases: cell-based
[1] = target: Tyrosine-protein kinase ABL1 (Homo sapiens, UniProt P00519); experiment: Inhibition of ABL ACT labeling site in human A-375 cells at 0.5 uM by KiNativ Profiling analysis relative to control
In short: (§1)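 Intact A375 melanoma cells were treated with compound at 5 or 0.5 μM, then lysed. Lysate kinases were labeled with a lysine-reactive ATP or ADP-biotin probe (KiNativ). Inhibition is read as protection of each kinase labeling site from probe labeling.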

[2] = target: DNA-PK/Ku70/Ku85 (Homo sapiens) (UniProt P78527+P12956+P13010); experiment: Inhibition of DNAPK ATP labeling site harbouring EHPFLVKGGEDLR in human A-375 cells at 5 uM by KiNativ Profiling analysis relative to control
In short: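 Live A375 melanoma cells were treated with compound at 0.5 or 5 μM, then lysed. Lysates were labeled with a lysine-reactive ATP or ADP-biotin probe. The read-out was protection of each kinase probe-labeling site from labeling, relative to control.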

[3] = target: Ribosomal protein S6 kinase alpha-2 (Homo sapiens) (UniProt Q15349); experiment: Inhibition of RSK3 Protein Kinase Domain in human A-375 cells at 0.05 uM by KiNativ Profiling analysis relative to control
[4] = target: Tyrosine-protein kinase receptor UFO (Homo sapiens) (UniProt P30530); experiment: Inhibition of AXL ACT labeling site in human A-375 cells at 0.05 uM by KiNativ Profiling analysis relative to control
[5] = target: Serine/threonine-protein kinase 24 (Homo sapiens) (UniProt Q9Y6E0); experiment: Inhibition of MST3 Lys2 labeling site harbouring DIKAANVLLSEHGEVK in human A-375 cells at 0.05 uM by KiNativ Profiling analysis relative to control
[6] = target: T1, Mitogen-activated protein kinase kinase kinase 2 (Homo sapiens) (UniProt Q9Y2U5); experiment: Inhibition of MAP3K2 Lys1 labeling site harbouring ELAVKQVQFDPDSPETSKEVNALECEIQLLK in human A-375 cells at 0.05 uM by KiNativ Profiling analysis relative to control
T1 sequence (whole entry): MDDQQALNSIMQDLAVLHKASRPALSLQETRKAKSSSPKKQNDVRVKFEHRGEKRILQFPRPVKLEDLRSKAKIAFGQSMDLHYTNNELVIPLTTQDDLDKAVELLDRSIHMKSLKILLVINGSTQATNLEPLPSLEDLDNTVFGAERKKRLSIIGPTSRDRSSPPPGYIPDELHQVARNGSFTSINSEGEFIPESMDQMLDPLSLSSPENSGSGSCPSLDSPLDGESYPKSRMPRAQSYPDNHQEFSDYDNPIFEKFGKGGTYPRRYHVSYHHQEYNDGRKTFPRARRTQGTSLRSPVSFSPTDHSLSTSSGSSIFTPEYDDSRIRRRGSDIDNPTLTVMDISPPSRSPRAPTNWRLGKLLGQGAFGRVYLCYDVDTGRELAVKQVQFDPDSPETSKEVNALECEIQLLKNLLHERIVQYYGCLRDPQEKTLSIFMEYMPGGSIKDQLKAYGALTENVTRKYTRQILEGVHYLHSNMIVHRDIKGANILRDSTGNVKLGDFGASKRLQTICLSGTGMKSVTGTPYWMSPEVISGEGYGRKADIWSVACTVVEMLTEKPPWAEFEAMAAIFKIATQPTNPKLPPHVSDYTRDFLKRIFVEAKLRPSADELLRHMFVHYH

[7] = target: Serine/threonine-protein kinase SIK3 (Homo sapiens) (UniProt Q9Y2K2); experiment: Inhibition of QSK Lys2 labeling site in human A-375 cells at 5 uM by KiNativ Profiling analysis relative to control
[8] = target: T2, Serine/threonine-protein kinase 3 (Homo sapiens) (UniProt Q13188); experiment: Inhibition of MST2 Lys2 labeling site harbouring DIKAGNILLNTEGHAK in human A-375 cells at 5 uM by KiNativ Profiling analysis relative to control
T2 sequence (whole entry): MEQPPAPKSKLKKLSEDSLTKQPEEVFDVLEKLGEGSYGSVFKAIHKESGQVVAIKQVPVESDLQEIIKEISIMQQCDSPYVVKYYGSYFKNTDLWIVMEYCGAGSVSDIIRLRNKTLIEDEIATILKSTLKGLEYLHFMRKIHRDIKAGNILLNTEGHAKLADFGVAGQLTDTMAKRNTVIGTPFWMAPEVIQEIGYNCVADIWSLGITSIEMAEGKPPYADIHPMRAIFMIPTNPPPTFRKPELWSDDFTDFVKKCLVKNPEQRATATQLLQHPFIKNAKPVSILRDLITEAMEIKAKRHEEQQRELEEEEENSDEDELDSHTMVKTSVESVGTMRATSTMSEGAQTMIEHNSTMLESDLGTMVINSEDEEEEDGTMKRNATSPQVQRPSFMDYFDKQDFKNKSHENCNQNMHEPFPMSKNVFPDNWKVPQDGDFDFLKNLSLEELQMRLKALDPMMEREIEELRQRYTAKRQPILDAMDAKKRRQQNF

[9] = target: T3, Tyrosine-protein kinase Fer (Homo sapiens, UniProt P16591); experiment: Inhibition of FER Lys1 labeling site harbouring TSVAVKTCKEDLPQELKin human A-375 cells at 0.05 uM by KiNativ Profiling analysis relative to control
[10] = target: Tyrosine-protein kinase ABL2 (Homo sapiens, UniProt P42684); experiment: Inhibition of ARG Lys1 labeling site in human A-375 cells at 0.5 uM by KiNativ Profiling analysis relative to control; in short: as §1
[11] = target: T3, Tyrosine-protein kinase Fer; experiment: Inhibition of FER ACT labeling site in human A-375 cells at 5 uM by KiNativ Profiling analysis relative to control
[12] = target: T1, Mitogen-activated protein kinase kinase kinase 2 (Homo sapiens); experiment: Inhibition of MAP3K2 Lys1 labeling site harbouring ELAVKQVQFDPDSPETSKEVNALECEIQLLK in human A-375 cells at 5 uM by KiNativ Profiling analysis relative to control
[13] = target: T4, Mitogen-activated protein kinase 12 (Homo sapiens) (UniProt P53778); experiment: Inhibition of p38 gamma Lys2 labeling site in human A-375 cells at 5 uM by KiNativ Profiling analysis relative to control
T4 sequence (whole entry): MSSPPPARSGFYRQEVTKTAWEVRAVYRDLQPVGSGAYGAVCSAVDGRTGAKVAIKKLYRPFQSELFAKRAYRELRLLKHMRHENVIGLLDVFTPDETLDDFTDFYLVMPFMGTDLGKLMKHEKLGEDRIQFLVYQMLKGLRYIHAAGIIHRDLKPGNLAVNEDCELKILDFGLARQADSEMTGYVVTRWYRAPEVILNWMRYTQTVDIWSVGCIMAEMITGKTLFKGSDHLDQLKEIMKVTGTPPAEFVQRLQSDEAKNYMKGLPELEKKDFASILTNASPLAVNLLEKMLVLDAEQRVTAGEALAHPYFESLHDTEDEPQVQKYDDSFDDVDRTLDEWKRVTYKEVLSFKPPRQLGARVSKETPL

[14] = target: Serine/threonine-protein kinase Chk2 (Homo sapiens) (UniProt O96017); experiment: Inhibition of CHK2 Lys1 labeling site in human A-375 cells at 0.05 uM by KiNativ Profiling analysis relative to control
Chain of Serine/threonine-protein kinase Chk2 (Homo sapiens) (O96017 whole entry): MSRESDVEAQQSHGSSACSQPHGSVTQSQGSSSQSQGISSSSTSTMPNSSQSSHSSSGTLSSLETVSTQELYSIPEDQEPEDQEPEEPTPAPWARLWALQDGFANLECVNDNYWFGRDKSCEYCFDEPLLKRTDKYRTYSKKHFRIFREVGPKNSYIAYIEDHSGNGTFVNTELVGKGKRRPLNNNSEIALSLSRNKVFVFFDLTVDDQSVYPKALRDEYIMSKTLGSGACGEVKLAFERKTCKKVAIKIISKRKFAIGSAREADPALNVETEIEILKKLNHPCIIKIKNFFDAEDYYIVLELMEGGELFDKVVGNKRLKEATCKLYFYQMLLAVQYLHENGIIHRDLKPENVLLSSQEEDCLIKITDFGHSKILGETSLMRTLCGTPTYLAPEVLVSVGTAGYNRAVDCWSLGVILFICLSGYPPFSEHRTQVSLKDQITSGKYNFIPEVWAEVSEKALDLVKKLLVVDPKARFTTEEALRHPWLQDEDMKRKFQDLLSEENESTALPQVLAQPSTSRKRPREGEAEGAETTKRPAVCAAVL

T3 sequence (P16591 whole entry, looked up): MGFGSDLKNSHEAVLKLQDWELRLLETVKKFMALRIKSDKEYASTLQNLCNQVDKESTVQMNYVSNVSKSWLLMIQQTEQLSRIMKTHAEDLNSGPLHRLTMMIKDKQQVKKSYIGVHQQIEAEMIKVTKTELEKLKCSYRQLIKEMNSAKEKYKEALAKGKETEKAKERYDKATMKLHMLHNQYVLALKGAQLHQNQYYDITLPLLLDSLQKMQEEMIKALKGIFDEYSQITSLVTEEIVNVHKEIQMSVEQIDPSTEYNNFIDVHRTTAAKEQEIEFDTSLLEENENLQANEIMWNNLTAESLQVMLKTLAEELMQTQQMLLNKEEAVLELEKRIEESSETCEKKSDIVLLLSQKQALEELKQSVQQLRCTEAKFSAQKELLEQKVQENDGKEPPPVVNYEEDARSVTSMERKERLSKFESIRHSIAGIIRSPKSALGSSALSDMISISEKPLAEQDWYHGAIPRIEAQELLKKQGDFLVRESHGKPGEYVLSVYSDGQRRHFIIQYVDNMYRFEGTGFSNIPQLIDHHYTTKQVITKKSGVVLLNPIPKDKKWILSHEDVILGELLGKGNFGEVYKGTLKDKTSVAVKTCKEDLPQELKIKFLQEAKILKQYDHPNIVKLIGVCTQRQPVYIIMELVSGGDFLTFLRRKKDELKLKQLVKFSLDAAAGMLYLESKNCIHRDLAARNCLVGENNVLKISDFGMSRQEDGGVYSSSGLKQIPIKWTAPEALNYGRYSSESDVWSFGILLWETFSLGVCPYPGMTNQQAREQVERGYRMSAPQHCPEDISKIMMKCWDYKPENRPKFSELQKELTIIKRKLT
Chain of Ribosomal protein S6 kinase alpha-2 (Homo sapiens) (Q15349 whole entry, the tested form may be a part): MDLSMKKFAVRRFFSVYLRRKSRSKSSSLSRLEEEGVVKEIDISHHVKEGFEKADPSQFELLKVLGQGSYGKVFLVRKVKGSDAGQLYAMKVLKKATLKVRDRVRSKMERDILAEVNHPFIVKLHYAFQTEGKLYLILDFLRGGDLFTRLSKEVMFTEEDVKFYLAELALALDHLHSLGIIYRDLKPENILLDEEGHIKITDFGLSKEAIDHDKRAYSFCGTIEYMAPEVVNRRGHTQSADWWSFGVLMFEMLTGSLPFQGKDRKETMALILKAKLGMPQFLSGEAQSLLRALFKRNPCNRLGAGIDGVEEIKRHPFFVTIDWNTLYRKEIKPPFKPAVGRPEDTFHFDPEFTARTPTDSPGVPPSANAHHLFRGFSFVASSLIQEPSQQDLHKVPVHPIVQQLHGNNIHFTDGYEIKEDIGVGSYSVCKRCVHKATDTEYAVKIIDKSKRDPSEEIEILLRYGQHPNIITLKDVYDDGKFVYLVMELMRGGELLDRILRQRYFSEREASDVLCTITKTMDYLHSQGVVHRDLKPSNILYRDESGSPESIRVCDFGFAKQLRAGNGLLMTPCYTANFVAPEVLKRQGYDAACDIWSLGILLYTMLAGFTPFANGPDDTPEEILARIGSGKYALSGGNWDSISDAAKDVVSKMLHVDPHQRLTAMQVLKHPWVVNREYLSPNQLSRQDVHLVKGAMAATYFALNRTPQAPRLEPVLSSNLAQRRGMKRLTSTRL
Chain of Serine/threonine-protein kinase 24 (Homo sapiens) (Q9Y6E0 whole entry, looked up): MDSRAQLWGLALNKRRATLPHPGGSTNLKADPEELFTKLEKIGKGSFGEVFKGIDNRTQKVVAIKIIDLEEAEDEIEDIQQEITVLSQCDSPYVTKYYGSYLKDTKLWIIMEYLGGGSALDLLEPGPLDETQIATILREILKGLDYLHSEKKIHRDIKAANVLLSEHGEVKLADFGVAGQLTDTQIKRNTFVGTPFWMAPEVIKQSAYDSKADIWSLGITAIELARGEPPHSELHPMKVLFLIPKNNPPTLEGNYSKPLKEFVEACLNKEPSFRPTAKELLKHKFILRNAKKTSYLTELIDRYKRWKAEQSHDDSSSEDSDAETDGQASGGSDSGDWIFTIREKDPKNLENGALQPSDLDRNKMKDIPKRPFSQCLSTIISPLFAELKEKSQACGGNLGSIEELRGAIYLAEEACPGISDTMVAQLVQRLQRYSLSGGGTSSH
Chain of Tyrosine-protein kinase receptor UFO (Homo sapiens) (P30530 whole entry): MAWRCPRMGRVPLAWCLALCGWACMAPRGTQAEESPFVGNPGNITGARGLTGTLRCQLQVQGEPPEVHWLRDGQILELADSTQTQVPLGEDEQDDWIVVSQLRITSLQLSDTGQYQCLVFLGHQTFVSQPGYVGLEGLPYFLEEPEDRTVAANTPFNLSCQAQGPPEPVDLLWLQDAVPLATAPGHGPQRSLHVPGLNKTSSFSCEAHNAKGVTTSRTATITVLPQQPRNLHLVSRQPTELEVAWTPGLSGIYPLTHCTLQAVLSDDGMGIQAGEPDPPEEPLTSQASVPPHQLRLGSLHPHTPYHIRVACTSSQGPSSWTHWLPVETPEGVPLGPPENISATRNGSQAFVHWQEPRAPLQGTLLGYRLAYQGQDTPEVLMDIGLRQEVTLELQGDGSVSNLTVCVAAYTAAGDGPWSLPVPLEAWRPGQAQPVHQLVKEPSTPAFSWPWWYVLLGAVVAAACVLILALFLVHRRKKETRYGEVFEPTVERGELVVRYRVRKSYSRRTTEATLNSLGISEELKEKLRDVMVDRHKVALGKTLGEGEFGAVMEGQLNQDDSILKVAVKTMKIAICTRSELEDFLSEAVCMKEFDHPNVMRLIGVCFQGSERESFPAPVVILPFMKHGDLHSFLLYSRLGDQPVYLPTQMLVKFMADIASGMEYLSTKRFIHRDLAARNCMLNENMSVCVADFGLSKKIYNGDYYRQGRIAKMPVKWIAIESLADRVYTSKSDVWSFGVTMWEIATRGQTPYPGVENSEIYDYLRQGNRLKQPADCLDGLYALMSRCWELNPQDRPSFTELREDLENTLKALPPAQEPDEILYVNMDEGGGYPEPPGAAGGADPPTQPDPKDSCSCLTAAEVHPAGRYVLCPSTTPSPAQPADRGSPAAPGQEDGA
Chain of Tyrosine-protein kinase ABL2 (P42684 whole entry): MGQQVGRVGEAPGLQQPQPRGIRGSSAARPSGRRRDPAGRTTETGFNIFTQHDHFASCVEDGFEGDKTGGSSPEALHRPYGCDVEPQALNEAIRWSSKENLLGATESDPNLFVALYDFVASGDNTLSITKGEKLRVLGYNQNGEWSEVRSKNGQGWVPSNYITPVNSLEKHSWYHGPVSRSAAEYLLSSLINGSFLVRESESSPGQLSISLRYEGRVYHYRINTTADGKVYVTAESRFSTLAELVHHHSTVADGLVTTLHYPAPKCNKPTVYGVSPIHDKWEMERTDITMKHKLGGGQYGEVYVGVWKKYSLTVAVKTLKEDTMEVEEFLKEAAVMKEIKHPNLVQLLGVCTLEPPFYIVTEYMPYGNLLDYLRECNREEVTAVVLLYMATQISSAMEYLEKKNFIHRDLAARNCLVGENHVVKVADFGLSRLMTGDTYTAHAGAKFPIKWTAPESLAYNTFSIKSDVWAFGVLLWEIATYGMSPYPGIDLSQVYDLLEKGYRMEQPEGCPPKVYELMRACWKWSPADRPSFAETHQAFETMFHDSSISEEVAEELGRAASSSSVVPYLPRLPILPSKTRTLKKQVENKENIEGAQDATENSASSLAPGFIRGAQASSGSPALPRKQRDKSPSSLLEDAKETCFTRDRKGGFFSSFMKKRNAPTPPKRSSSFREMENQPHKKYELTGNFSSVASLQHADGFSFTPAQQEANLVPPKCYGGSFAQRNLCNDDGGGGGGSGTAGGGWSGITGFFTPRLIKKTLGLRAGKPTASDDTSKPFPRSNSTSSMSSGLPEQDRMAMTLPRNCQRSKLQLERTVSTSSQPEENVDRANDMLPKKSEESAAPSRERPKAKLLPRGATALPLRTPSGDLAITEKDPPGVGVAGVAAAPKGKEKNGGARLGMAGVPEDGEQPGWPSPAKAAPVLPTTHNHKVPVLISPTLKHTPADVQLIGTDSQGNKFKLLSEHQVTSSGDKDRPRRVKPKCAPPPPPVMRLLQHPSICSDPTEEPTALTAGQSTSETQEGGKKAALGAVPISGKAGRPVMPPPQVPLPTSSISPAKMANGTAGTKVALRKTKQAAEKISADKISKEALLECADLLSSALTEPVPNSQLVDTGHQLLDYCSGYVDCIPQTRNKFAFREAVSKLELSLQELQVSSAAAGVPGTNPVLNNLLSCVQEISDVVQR

Compound	inhibition [1]	inhibition [2]	inhibition [3]	inhibition [4]	inhibition [5]	inhibition [6]	inhibition [7]	inhibition [8]	inhibition [9]	inhibition [10]	inhibition [11]	inhibition [12]	inhibition [13]	inhibition [14]
CCN1CCN(Cc2ccc(NC(=O)c3ccc(C)c(Oc4ccnc5[nH]ccc45)c3)cc2C(F)(F)F)CC1	> 98%	12.4%	-4.7%	12.4%	-2.7%	11.8%	29.6%	3.5%	64.6%	85.5%	96.8%	44.4%	> 94%	-1.9%
CCN1CCN(Cc2ccc(NC(=O)c3ccc(C)c(/C=C/c4cnc5[nH]ccc5c4OC)c3)cc2C(F)(F)F)CC1	> 98%	15.4%	1.4%	10.1%	3.2%	5.2%	28.6%	14.1%	2.6%	> 90%	74%	60.6%	52.7%	2.9%
